Experimental data from different studies.
Sample: plasma

| SMILES | system | setting | AUC(0-inf) |
| --- | --- | --- | --- |
| COc1cc(C(=O)N2CCC(N3CCN(C)CC3)CC2)ccc1Nc1ncc2c(n1)N(C)c1ccccc1C(=O)N2C | mouse | intravenous, 1 mg/kg | 2970 ng·h/mL |
| Cc1cc(NC(=O)c2cccc3cc(-c4cccc5[nH]nc(N)c45)ccc23)ccc1F | male CD-1 mouse | oral, 10 mg/kg | 4940 ng·h/mL |
| CC[C@H](C)[C@@H]1NC(=O)[C@@](C)(NC(=O)[C@H](CCCNC(=N)N)NC(=O)[C@H](CC(C)C)NC(=O)[C@@H](NC(=O)[C@H](CCC(N)=O)NC(=O)[C@H](CC(C)C)NC(C)=O)[C@@H](C)O)CCCC=CCCC[C@@](C)(C(=O)N[C@@H](CC(C)C)C(=O)N[C@@H](Cc2ccc3ccccc3c2)C(N)=O)NC(=O)[C@H](CCCNC(=N)N)NC(=O)[C@H](CCC(N)=O)NC1=O | male BALB/c mouse | intravenous, 10 mg/kg | 233000 ng·h/mL |
| CNCCN(C)c1cc(C#N)cc(CCc2cc(C)cc(N)n2)c1 | male BALB/c mouse | intravenous, 2 mg/kg | 181 ng·h/mL |
| Cc1cc(Nc2ccc(S(F)(F)(F)(F)F)cc2)n2ccnc2n1 | male Swiss mouse | oral, 100 mg/kg, single dose | 154 µM·h |
| COc1ccc2nccc(N3CCc4c(cc(Cn5ccnc5)cc4-c4cn(C)nc4C(F)(F)F)C3=O)c2c1 | male CD-1 mouse | oral, 50 mg/kg | 33800 ng·h/mL |
| COc1nc(-c2cc(C)c(N[C@@H](C)c3ccc(F)cc3)nn2)ccc1-n1cnc(C)c1 | male CD-1 mouse | intravenous, 1 mg/kg, single dose | 4280 ng·h/mL |
| Cc1ccc2cncc(N3CCc4c(cc(Cn5ccnc5)cc4-c4cn(C)nc4C(F)(F)F)C3=O)c2c1 | male CD-1 mouse | oral, 10 mg/kg | 4460 ng·h/mL |
| CC(C)(C)c1ccc(O)c(CN(Cc2cc(C(C)(C)C)ccc2O)C2CCC(NC(N)=O)CC2)c1 (stereo not drawn) | male C57BL/6 mouse | intraperitoneal, 25 mg/kg, single dose | 16600 ng·h/mL |
| Cc1ccc(NC(=O)c2ccc(CN3CCN(C)CC3)cc2)cc1Nc1nccc(-c2cncc(-c3oncc3C)c2)n1 | male C57BL/6 mouse | oral, 100 mg/kg/day | 38000 ng·h/mL |
| Cc1nc(-c2cnc(NC(C)C)n(C)c2=O)ccc1Oc1ccnc(-c2cnn(C)c2)c1 | female mouse | oral, 7.5 mg/kg, single dose | 80400 ng·h/mL |
| CC(C)(Nc1nc(-c2ccccn2)nc2ccccc12)c1ccccn1 | female BALB/c mouse | intravenous, 1 mg/kg | 1460 ng·h/mL |
| CCc1cc(C(=O)NC)c2nccc(N3CCc4c(cc(Cn5ccnc5)cc4-c4cn(C)nc4C(F)(F)F)C3=O)c2c1 | male CD-1 mouse | intravenous, 3 mg/kg | 4180 ng·h/mL |
| CN1C(=O)c2ccccc2[S@+]([O-])c2ccc(C(=O)NCCc3cccs3)cc21 | male C57BL/6 mouse | intraperitoneal, 30 mg/kg, single dose | 7840 ng·h/mL |
| CNC(=O)c1cc(OC)cc2c(N3CCc4c(cc(Cn5ccnc5)cc4-c4cn(C)nc4C(F)(F)F)C3=O)ccnc12 | male CD-1 mouse | intravenous, 3 mg/kg | 3300 ng·h/mL |
| COc1nc(-c2cc(C)c(N[C@@H](C)c3cc(F)cc(F)c3)nn2)ccc1-n1cnc(C)c1 | male CD-1 mouse | intravenous, 1 mg/kg, single dose | 2070 ng·h/mL |
| COc1cc2c(Nc3ccc(Cl)c(Cl)c3F)ncnc2cc1OC[C@@H]1C[C@@H]2CN(C)C[C@@H]2C1 | FVB mouse | oral, 70 mg/kg, single dose | 83000 ng·h/mL |
| CCc1cc(OC)c2nccc(N3CCc4c(cc(Cn5ccnc5)cc4-c4cn(C)nc4C(F)(F)F)C3=O)c2c1 | male CD-1 mouse | oral, 150 mg/kg | 225000 ng·h/mL |
| Cc1noc(C)c1-c1ccc2nc(-c3cnn(CCO)c3)nc(N3CCOCC3c3ccccc3)c2c1 (stereo not drawn) | CD-1 mouse | intravenous, 2 mg/kg | 1760 ng·h/mL |
| COc1cc(OC)c2nccc(N3CCc4c(cc(Cn5ccnc5)cc4-c4cn(C)nc4C(F)(F)F)C3=O)c2c1 | male CD-1 mouse | intravenous, 3 mg/kg | 805 ng·h/mL |
| COc1ccc2nc(-c3ccccn3)c(N(C)c3ccc(F)cc3)n2c1 | male CD-1 mouse | oral, 50 mg/kg, fasted | 969 ng·h/mL |
